A selection: hits, their analogues and other compounds. The true share with any hit is near 4.6%.
ALR inh = human ALR oxidase inhibition via reduced H2O2. P55789. purified ALR, DTT oxidation, H2O2 HRP-luminol luminescence. inhibition, % (test concentration not listed). 290,000 tested, 3.8% active. AID 485317;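 active = mean replicate inhibition above about 79%, with every replicate also reaching it, limit read from the data; inconclusive = only one of the two criteria met; inactive = mean below limit and not every replicate reaching it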
DSG3 Ab inh = blocks pemphigus antibody binding to human desmoglein-3; DSG3-coupled beads, scFv-anti-DSG3-GFP binding, flow cytometry; active compounds read low; P32926; 310,000 tested, 0.48% active; binding (percent of control), % at 10 µM;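 active = binding more than 3 SD below its plate's average and above zero; inconclusive = below that plate limit but binding exactly zero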;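 also: hits lower antibody fragment binding to DSG3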
Target sequence (P32926 whole entry, looked up, the tested form may be a part): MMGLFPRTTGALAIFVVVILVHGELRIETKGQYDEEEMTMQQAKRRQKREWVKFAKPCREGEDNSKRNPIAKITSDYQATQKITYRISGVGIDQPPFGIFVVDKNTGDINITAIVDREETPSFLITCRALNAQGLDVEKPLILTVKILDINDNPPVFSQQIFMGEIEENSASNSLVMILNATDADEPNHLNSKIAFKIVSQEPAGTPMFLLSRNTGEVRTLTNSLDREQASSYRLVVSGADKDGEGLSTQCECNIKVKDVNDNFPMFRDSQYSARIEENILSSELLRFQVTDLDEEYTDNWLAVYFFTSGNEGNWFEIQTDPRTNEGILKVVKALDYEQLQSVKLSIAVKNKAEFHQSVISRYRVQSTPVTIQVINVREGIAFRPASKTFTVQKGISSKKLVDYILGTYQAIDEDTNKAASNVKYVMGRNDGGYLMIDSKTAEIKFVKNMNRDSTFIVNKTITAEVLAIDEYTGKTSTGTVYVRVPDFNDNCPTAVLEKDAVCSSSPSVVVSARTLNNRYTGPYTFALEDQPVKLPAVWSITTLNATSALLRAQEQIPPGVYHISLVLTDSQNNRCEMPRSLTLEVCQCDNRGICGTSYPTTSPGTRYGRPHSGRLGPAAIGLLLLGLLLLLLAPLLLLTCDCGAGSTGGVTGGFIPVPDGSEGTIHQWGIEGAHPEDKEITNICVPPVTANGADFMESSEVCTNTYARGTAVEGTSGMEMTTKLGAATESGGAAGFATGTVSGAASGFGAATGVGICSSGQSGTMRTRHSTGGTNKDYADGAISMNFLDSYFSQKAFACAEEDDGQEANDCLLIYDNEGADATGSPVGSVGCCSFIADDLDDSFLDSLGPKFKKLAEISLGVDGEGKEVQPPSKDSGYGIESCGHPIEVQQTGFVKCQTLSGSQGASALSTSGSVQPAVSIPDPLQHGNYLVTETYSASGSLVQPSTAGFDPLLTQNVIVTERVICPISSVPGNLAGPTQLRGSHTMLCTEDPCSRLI
PolyA inh = inhibitors of polyadenylation in S. cerevisiae | activity score, % at 12 µM | S. cerevisiae SKY197-pL101 polyadenylation reporter, beta-gal luminescence; efflux-impaired pdr1/pdr3 knockout yeast; score 100 = 6 SD above DMSO | 300,000 tested, 0.02% active | AID 1875;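 active = lowest replicate activity score at least 50, where 100 means six control SD above control mean; inconclusive = lowest score under 50 but half or more replicates reach 50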;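 also: yeast exposed to compound for 9 h at 30 °C; higher score means more reporter readthrough which indicates perturbed polyadenylation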
Arr AP2 block = blocks beta-arrestin peptide binding to AP2 adaptin. FITC-arrestin peptide / GST-AP2 beads, flow cytometry; AP2 beta2 appendage carries R879A mutation. inhibition, % at 10 µM. 340,000 tested, 0.31% active;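 active = inhibition above a set limit, near 3 SD of compounds lacking own fluorescence, cut at about 54% in these data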;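 also: plate controls were DMSO wells for no effect and 5 µM unlabelled arrestin peptide for full effect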
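System: GST-tagged AP2 beta2-adaptin appendage (R879A) on 4 µm glutathione beads / Reagent: FITC-arrestin peptide, 50 nM / Detection: HyperCyt-sampled flow cytometry, FL1 channel, ex 488/em 535 nm / Timing: 12 min plus 1 h, RT / Buffer or medium: PBS plus Tween 20 (0.05%) and BSA (0.1%)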
NALP1 yeast inh = inhibitors of NALP1 inflammasome in yeast; S. cerevisiae NALP1/ASC/caspase-1 growth, X-gal OD620, 72 h; inhibition, % at 10 µM; 280,000 tested, 0.61% active; AID 2071; in the data active = inhibition mostly above about 24%, no sharp cut-off; inactive = mostly below about 32%
NALP3 yeast inh = blocks the NALP3 inflammasome reconstituted in yeast. Yeast reconstituted NLRP3/ASC/caspase-1, beta-gal luminescence, 24 h. inhibition, % at 10 µM. 330,000 tested, 0.39% active;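 active = inhibition of 50% or more; inactive = inhibition below 50%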;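 also: plate controls were induced DMSO wells for no effect and uninduced yeast grown without galactose for full effect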
Active calls of the source: *; ? = inconclusive; · = no result given.

SMILES | ALR inh | DSG3 Ab inh | PolyA inh | Arr AP2 block | NALP1 yeast inh | NALP3 yeast inh
O=C1c2cnc3nc(SCc4ccccc4)nn3c2CC2c3ccccc3CCN12 (stereo unspecified) | 4 | 96 | 114* | -6 | -4 | 26
COc1ccccc1CNC(=O)COc1ccccc1C | 5 | 129 | 4 | -6 | 15 | 36
S=c1nc(-c2cc(Cl)ccc2Cl)[nH][nH]1 | -77 | 102 | 10 | 10 | -2 | -1
Nc1c(C(=O)NCC2CCCO2)sc2nc3c(c(-c4ccco4)c12)CC/C3=C\c1ccco1 (stereo unspecified) | · | 76 | · | 56* | 33 | ·
NC(=O)c1ncn([C@@H]2O[C@H](CNC(=O)[C@H](N)CSCc3ccccc3)[C@@H](O)[C@H]2O)n1 | · | 95 | · | 3 | · | ·
CCOC(=O)c1c(CSc2cccs2)n(C)c2cc(Br)c(O)c(CN(C)C)c12 | 99* | · | -1 | 24 | 16 | 23
COC(=O)COc1ccccc1C(N)=O | -9 | 106 | 12 | 13 | 0 | 1
CCOC(=O)c1c(C)[nH]c(C(=O)N2CCN(c3ccc(OC)cc3)CC2)c1C | 98* | 101 | 1 | 0 | 0 | 4
CN(C)/C=N/S(=O)(=O)c1ccc(Cl)c(Cl)c1 | -3 | · | 15 | 42 | 14 | 8
CC1C(=O)NN=C1C(=O)N/N=C\c1ccc(O)cc1O (stereo unspecified) | 98* | 119 | -1 | 11 | -5 | 14
O=C1CSC(c2cccnc2)N1c1ccc(F)cc1 (stereo unspecified) | 99* | 99 | 5 | 18 | -3 | -1
CCCOc1cccc(C2C(C(=O)c3cc4ccccc4o3)=C(O)C(=O)N2c2cc(C)on2)c1 (stereo unspecified) | 11 | 97 | 20 | -12 | -30 | 12
CCOC(=O)N1CCN(C(=O)Cc2ccc(Cl)cc2)CC1 | 96* | 107 | 7 | -7 | 2 | 10
N#C/C(=C\c1ccc(F)c(F)c1)C(=O)NC1CCCCC1 | 98* | 98 | -7 | 14 | 60* | 3
COc1ccc(CNC(=O)CCC(=O)n2ncc3cc(C)ccc32)cc1 | -4 | 76* | -12 | 10 | 0 | 41
O=C(OCc1nnc(-c2ccc([N+](=O)[O-])cc2)o1)c1ccc(F)c(S(=O)(=O)N2CCOCC2)c1 | · | 100 | · | 38 | · | 7
COc1ccc(C)cc1NC(=O)c1cc2c(s1)CCC2 | 94* | 98 | -20 | -18 | 26 | 29
Nn1c(SCc2cn3cc(Cl)ccc3n2)nnc1-c1ccncc1 | 98* | 106 | -1 | 17 | -17 | 3
CCOc1cc(/C=C2/NC(=O)NC2=O)cc([N+](=O)[O-])c1O | 94* | 104 | -21 | · | -10 | -56
COc1ccc(Cl)cc1NC(=O)CN1CCN(S(=O)(=O)N2CCCCC2)CC1 | -3 | · | -13 | -7 | 23 | 12
O=C(CSc1nnc(NCc2ccccc2)s1)NC1CCS(=O)(=O)C1 (stereo unspecified) | -5 | 90 | -17 | 8 | · | 3
CCC1Sc2ccc(S(=O)(=O)CCC(=O)NCc3ccco3)cc2NC1=O (stereo unspecified) | 17 | 103 | -1 | -9 | -3 | 4
COc1ccccc1C(=O)NCCC(=O)N(C)CC(=O)Nc1ccc(N2CCOCC2)cc1 | 99* | 107 | -4 | 10 | · | -11
CC(=O)c1ccc(NC(=O)CSc2n[nH]c(-c3cccnc3)n2)cc1 | 1 | · | 6 | 18 | 10 | 16
Cc1ccc(S(=O)(=O)Nc2ccc(O)c3ccccc23)c(C)c1 | 95* | 106 | -7 | 14 | 30 | ·
SMILES | ALR inh | DSG3 Ab inh | PolyA inh | Arr AP2 block | NALP1 yeast inh | NALP3 yeast inh
O=C(NCc1n[nH]c(=S)n1-c1ccccc1)c1ccc(S(=O)(=O)N2CCOCC2)cc1 | 91* | 89 | -1 | 21 | 10 | 25
COc1ccc(-c2cc(N)n(S(=O)(=O)c3ccc(C)cc3)n2)c(OC)c1 | 99* | 97 | 0 | 9 | 8 | 2
O=C(c1ccc2c(c1)OCO2)N1CCN=C1SCc1ccccc1 | 93* | 108 | 2 | 1 | 30 | 21
CCN(CCCNC(=O)C1CCN(S(=O)(=O)N2CCC3(CC2)OCCO3)CC1)c1ccccc1 | 99* | 106 | -18 | 6 | 15 | 5
COc1ccc(S(=O)(=O)N2CCCCC2)cc1NC(=O)[C@@H]1CCCN1C(=O)c1cccs1 | -3 | 100 | · | 2 | · | 9
COc1cccc(/C=N/NC(=O)C(=O)N/N=C/c2cccc(OC)c2O)c1O | · | · | · | 4 | -31 | ·
CCOc1ccc(CSC2=NCCN2)cc1Cl | 100* | 103 | -2 | 5 | 13 | 12
O=C(C[C@H]1C[C@@H]2c3cc(NS(=O)(=O)c4ccccc4)ccc3O[C@@H]2[C@H](CO)O1)N1CCOCC1 | · | 96 | · | · | · | ·
Cc1ccc(NC(=O)CSC2=C(C#N)C(c3ccco3)C3=C(CC(C)(C)CC3=O)N2)cc1 (stereo unspecified) | 98* | 91 | -8 | -4 | 11 | -3
COc1ccc(S(=O)(=O)Cc2ccc(C(=O)N3CCC(C(N)=O)CC3)o2)cc1 | -35 | 102 | -15 | 3 | -1 | -19
O=c1[nH]c(/C=C\c2cccc(F)c2)nc(O)c1[N+](=O)[O-] | 91* | 94 | -12 | -8 | 12 | -1
COc1cc(NS(=O)(=O)c2ccc(NC(=S)Nc3ccccc3)cc2)nc(OC)n1 | · | 104 | -1 | -16 | 11 | 16
CC(=O)NC(=Cc1ccccc1)C(=O)N1CCCC1C(=O)O (stereo unspecified) | · | 102 | · | · | · | ·
O=C(NCSc1ccncn1)c1ccccc1 | 99* | 101 | 0 | 24 | 19 | 21
CC1CN(CCc2ccccc2)c2nc3c(c(=O)n(CC(N)=O)c(=O)n3C)n2C1 (stereo unspecified) | -1 | ? | -7 | 29 | -1 | 22
CC(C)Cc1nnc(NC(=O)CCS(=O)(=O)c2ccc(Cl)cc2)s1 | -6 | 101 | -12 | -11 | 20 | 12
COC(=O)c1sc(-c2ccc(C(C)(C)C)cc2)cc1NC(=O)c1ccccc1C(=O)O | 92* | · | -11 | 3 | · | 14
CN(C)C1CCCCC=CC(=O)NC1 (stereo unspecified) | · | 103 | · | · | · | ·
CCOC(=O)c1ccc(NC(=O)CSCc2ccco2)cc1 | 100* | 96 | 1 | 24 | 0 | 16
CC(C)(C)NS(=O)(=O)c1ccc(CCC(=O)Nc2ccc3c(c2)OCO3)cc1 | -10 | -0.5* | 6 | 2 | 3 | 13
CC(C)NCCCOc1ccc(Cl)cc1Br | 1 | 95 | 0 | -5 | 20 | 27
C/C=C/c1ccc(OCC(=O)OCC2=C(C(=O)OCC)C(C)NC(=O)N2)c(OC)c1 (stereo unspecified) | 1 | 99 | 6 | 8 | · | 18
Cc1ccc(N(C)C(=O)CN(C)S(=O)(=O)c2ccc3c(c2)n(C)c(=O)c(=O)n3C)cc1 | 0 | · | 11 | -7 | 36 | 2
Cc1ccc(NC(=O)CSCC#N)cc1 | 99* | 98 | 16 | 37 | 20 | -1
CCN(CC)c1ccc(/C=N\NC(N)=O)cc1 | 99* | 85 | 0 | -4 | 31 | 18
O=C(c1ccco1)N1N=C(c2ccccc2O)CC1c1cccs1 (stereo unspecified) | · | 100 | · | · | · | ·
